Measured values from different studies.
Compare with care: the assays were run in different laboratories.
Target: Serine/threonine-protein kinase DCLK1 (DCLK1, Homo sapiens, UniProt O15075)
One construct used (O15075 1-740): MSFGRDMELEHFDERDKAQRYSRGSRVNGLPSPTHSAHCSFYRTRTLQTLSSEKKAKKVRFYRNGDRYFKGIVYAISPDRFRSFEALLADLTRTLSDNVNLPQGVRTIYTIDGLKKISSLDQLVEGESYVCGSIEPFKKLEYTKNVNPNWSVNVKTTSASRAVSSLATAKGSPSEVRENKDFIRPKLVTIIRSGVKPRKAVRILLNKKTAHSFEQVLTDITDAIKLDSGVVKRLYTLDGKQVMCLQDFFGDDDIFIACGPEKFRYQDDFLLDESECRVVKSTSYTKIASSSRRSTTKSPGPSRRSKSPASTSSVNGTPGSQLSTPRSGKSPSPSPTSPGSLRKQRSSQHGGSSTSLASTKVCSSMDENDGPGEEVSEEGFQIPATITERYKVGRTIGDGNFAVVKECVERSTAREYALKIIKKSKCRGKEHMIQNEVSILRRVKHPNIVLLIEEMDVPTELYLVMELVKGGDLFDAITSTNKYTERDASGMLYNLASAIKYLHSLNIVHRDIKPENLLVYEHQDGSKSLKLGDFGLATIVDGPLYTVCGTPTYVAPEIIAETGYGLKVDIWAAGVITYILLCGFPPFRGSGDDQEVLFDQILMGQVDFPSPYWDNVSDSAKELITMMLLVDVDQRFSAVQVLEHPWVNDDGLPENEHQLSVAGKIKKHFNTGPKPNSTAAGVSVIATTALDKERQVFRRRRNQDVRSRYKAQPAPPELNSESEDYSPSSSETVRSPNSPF

SMILES | test | setting | measurement | value
Cn1c2c(c3ccc(Cl)c(Cl)c31)C(C#N)C1(CCOCC1)NC2=O (centres unmarked) | thermal stability, DSF | 10 µM | ΔTm | 0 °C
Nc1cnc(N2CCc3cc(S(=O)(=O)Nc4c(F)cc(Cl)cc4F)cc(N4CCCC4=O)c32)nc1 | cell-free assay, competition with immobilised ligand | 1 µM | remaining binding | 100%
CS(=O)(=O)Nc1cccc(-c2csc(NC(=O)CSc3nc4nccnc4c(=O)n3CCc3ccccc3)n2)c1 | enzyme activity, inhibitor | 10 µM | inhibition | 1%
Cn1c2c(Cl)c(Cl)ccc2c2cc[nH]c(=O)c21 | thermal stability, DSF | 10 µM | ΔTm | -0.1 °C
Cc1ccc(C(=O)Nc2ccc(CN3CCN(C)CC3)c(C(F)(F)F)c2)cc1C#Cc1cnc2cccnn12 | enzyme activity, inhibitor | 23.5 nM | remaining activity | 93%
O=C(CSc1nc2nccnc2c(=O)n1CCc1ccccc1)Nc1nccs1 | enzyme activity, inhibitor | 10 µM | inhibition | 14%
CC(=O)N1CCC(c2ccc(C(=O)NC(=N)N)cc2C(F)(F)F)CC1 | cell-free assay, competition with immobilised ligand | 1 µM | remaining binding | 100%
O=C(Nc1cnn(-c2csc(C(=O)NC3COC3)c2)c1)Nc1ccccc1Cl | enzyme activity, inhibitor | 5 µM | remaining activity | 99.2%
Cn1c2c(c3ccc(Cl)c(Cl)c31)C(C#N)C1(CCN(C(=O)OC(C)(C)C)CC1)NC2=O (racemic) | thermal stability, DSF | 10 µM | ΔTm | 0 °C
CC(C)(O)[C@H]1CC[C@H](Nc2ccc3ncc(-c4cccc(C(F)(F)F)c4)n3n2)CC1 | enzyme activity, inhibitor | 1 µM | remaining activity | 93.4%
Nc1ncnc2occ(-c3ccc(NC(=O)Nc4cc(C(F)(F)F)ccc4F)cc3)c12 | cell-free assay, inhibitor | 20 µM | remaining signal | 80%
Cc1sc(C(=O)NC2COC2)cc1-n1cc(NC(=O)Nc2c(F)cccc2Cl)cn1 | enzyme activity, inhibitor | 10 µM | remaining activity | 67.2%
Cn1c2c(Cl)c(Cl)ccc2c2cc(N)[nH]c(=O)c21 | thermal stability, DSF | 10 µM | ΔTm | 0.1 °C
Cc1c(NC(=O)c2cc(C(N)=O)nc3cc(F)ccc23)c(C(F)(F)F)nn1Cc1ccc(C(C)(C)C)cc1 | cell-free assay, competition with immobilised ligand | 1 µM | remaining binding | 91%
